Reference: ChEMBL document CHEMBL3739331, “Synthesis and Bioactivities of Kanamycin B-Derived Cationic Amphiphiles” (J Med Chem, 2015)
Values after ≈ are worked out from the molar mass of the structure shown. Active and inactive are the calls of the source. No cut-off for these calls is given here.

Legend:
Enterococcus = test: Antibacterial activity against vancomycin-resistant Enterococcus by microdilution method; assay type: functional
Outline: (§1)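 Broth microdilution MIC, in μg/mL, against a panel of Gram-positive and Gram-negative strains. Run at least in duplicate.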

Klebsiella pneumoniae = test: Antibacterial activity against Klebsiella pneumoniae ATCC 27736 by microdilution method; assay type: functional
Outline: (§2)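 Broth microdilution MIC against the named bacterial strain, reported in μg/mL; each determination run at least in duplicate.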

Bacillus subtilis = test: Antibacterial activity against Bacillus subtilis 168 by microdilution method; assay type: functional; conditions: subsp. subtilis str. 168; outline: as §2
Candida albicans [1] = test: Antifungal activity against azole-resistant Candida albicans ATCC 90819 after 48 hrs by microbroth dilution method; assay type: functional; conditions: ATCC 90819, 48 h
Outline: (§3)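 Yeast MIC by broth microdilution, run in duplicate. The aminoglycoside compounds are read as MIC-0 (complete inhibition). Azoles are read as MIC-2 (50% inhibition).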

[2] = Activity of Mycobacterium tuberculosis AAC(2')-1c/Serratia marcescens AAC(6')-2d assessed as compound conversion to 6'-monoacetylated product incubated for 20 hrs by TLC analysis
Aspergillus nidulans = test: Antifungal activity against Aspergillus nidulans ATCC 38163 after 48 hrs by microbroth dilution method; assay type: functional; conditions: ATCC 38163, 48 h
Outline: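 Filamentous fungus MIC by broth microdilution, run in duplicate. All compounds are read as MIC-0 (complete inhibition).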

Candida albicans [3] = test: Antifungal activity against azole-susceptible Candida albicans ATCC MYA-2876 after 48 hrs by microbroth dilution method; assay type: functional; conditions: ATCC MYA-2876, 48 h; outline: as §3
[4] = Hemolytic activity against mouse RBC at 100 to 500 ug/ml after 60 mins; assay type: ADME, cell-based; conditions: erythrocyte, 1 h
Staphylococcus aureus [5] = test: Antibacterial activity against Staphylococcus aureus NRS22 (USA 600) by microdilution method; assay type: functional; outline: as §2
Listeria monocytogenes [6] = test: Antibacterial activity against Listeria monocytogenes ATCC 19115 by microdilution method; assay type: functional; outline: as §2
Acinetobacter baumannii = test: Antibacterial activity against Acinetobacter baumannii ATCC 19606 by microdilution method; assay type: functional; outline: as §2
Staphylococcus aureus [7] = test: Antibacterial activity against Staphylococcus aureus NRS385 (USA 300) by microdilution method; assay type: functional; outline: as §1
Staphylococcus aureus [8] = test: Antibacterial activity against methicillin-resistant Staphylococcus aureus by microdilution method; assay type: functional; outline: as §1
[9] = Cytotoxicity against human BEAS2B cells after 24 hrs by resazurin assay; assay type: cell-based, BEAS-2B; conditions: human, beas-2b
[10] = Activity of AAC(3)-4 (unknown origin) assessed as compound conversion to monoacetylated product incubated for 20 hrs by TLC analysis
Candida albicans [11] = test: Antifungal activity against azole-resistant Candida albicans ATCC 64124 after 48 hrs by microbroth dilution method; assay type: functional; conditions: ATCC 64124, 48 h; outline: as §3
Escherichia coli = test: Antibacterial activity against Escherichia coli MC1061 by microdilution method; assay type: functional; outline: as §1
Salmonella enterica = test: Antibacterial activity against Salmonella enterica ATCC 14028 by microdilution method; assay type: functional; outline: as §2
Staphylococcus aureus [12] = test: Antibacterial activity against Staphylococcus aureus ATCC 29213 by microdilution method; assay type: functional; outline: as §2
Candida albicans [13] = test: Antifungal activity against azole-resistant Candida albicans MYA-1237 after 48 hrs by microbroth dilution method; assay type: functional; conditions: MYA-1237, 48 h; outline: as §3
Candida albicans [14] = test: Antifungal activity against azole-resistant Candida albicans ATCC 64124 assessed as cell membrane permeabilization at 62.5 ug/ml after 1 hr by propidium iodide-staining based fluorescence microscopic analysis (reference value: <2%); assay type: functional
Candida albicans [15] = test: Antifungal activity against azole-resistant Candida albicans ATCC 10231 after 48 hrs by microbroth dilution method; assay type: functional; conditions: ATCC 10231, 48 h; outline: as §3
[16] = tested on: Mycolicibacterium smegmatis; test: Antibacterial activity against Mycobacterium smegmatis MC2 155 by microdilution method; assay type: functional; conditions: str. MC2 155; outline: as §1
Staphylococcus aureus [17] = test: Antibacterial activity against Staphylococcus aureus NRS382 (USA 100) by microdilution method; assay type: functional; outline: as §2
A549 = test: Cytotoxicity against human A549 cells after 24 hrs by resazurin assay; assay type: cell-based; conditions: human, a549, 24 h
[18] = Activity of AAC(3)-4 (unknown origin)/Serratia marcescens AAC(6')-2d assessed as compound conversion to 3'-acetylated product incubated for 20 hrs by TLC analysis
[19] = Activity of Mycobacterium tuberculosis […]/AAC(3)-4 (unknown origin)/Serratia marcescens AAC(6')-2d (unknown origin) assessed as compound conversion to diacetylated adduct incubated for 20 hrs by TLC analysis
[20] = tested on: Mycobacterium tuberculosis; test: Activity of Mycobacterium tuberculosis AAC(2')-1c assessed as compound conversion to monoacetylated product incubated for 20 hrs by TLC analysis
[21] = Activity of Mycobacterium tuberculosis AAC(2')-1c/AAC(3)-4 (unknown origin) assessed as compound conversion to 3'-acetylated product incubated for 20 hrs by TLC analysis
[22] = tested on: Staphylococcus epidermidis; test: Antibacterial activity against Staphylococcus epidermidis ATCC 12228 by microdilution method; assay type: functional; outline: as §2
Candida albicans [23] = test: Antifungal activity against azole-resistant Candida albicans MYA-1003 after 48 hrs by microbroth dilution method; assay type: functional; conditions: MYA-1003, 48 h; outline: as §3
Candida albicans [24] = test: Antifungal activity against azole-susceptible Candida albicans ATCC MYA-2310 after 48 hrs by microbroth dilution method; assay type: functional; conditions: ATCC MYA-2310, 48 h; outline: as §3
Pseudomonas aeruginosa = test: Antibacterial activity against Pseudomonas aeruginosa ATCC 27853 by microdilution method; assay type: functional; outline: as §2
Enterobacter cloacae = test: Antibacterial activity against Enterobacter cloacae ATCC 13047 by microdilution method; assay type: functional; outline: as §2
Listeria monocytogenes [25] = test: Resistance index, ratio of MIC for Listeria monocytogenes ATCC 19115 after 6-passage to MIC for Listeria monocytogenes ATCC 19115 by microdilution method; assay type: functional
Outline: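 Cells grown at subinhibitory concentration (1/2 MIC) seed each next round. The index compares the MIC at a later passage with the starting MIC.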

Serratia marcescens = test: Activity of Serratia marcescens AAC(6')-2d assessed as compound conversion to monoacetylated product incubated for 20 hrs by TLC analysis
Staphylococcus aureus [26] = test: Antibacterial activity against Staphylococcus aureus NRS383 (USA 200) by microdilution method; assay type: functional; outline: as §2

Compound: NC[C@H]1O[C@H](O[C@H]2[C@H](O)[C@@H](O[C@H]3O[C@H](CO)[C@@H](O)[C@H](N)[C@H]3O)[C@H](N)C[C@@H]2N)[C@H](N)[C@@H](O)[C@@H]1O [BEKANAMYCIN]
- MIC (Enterococcus): > 128 µg/mL
- MIC (Klebsiella pneumoniae): 4 µg/mL (≈ 8.27 µM)
- MIC (Bacillus subtilis): 4 µg/mL (≈ 8.27 µM)
- MIC (Candida albicans [1]): > 125 µg/mL
- Activity [2]: inactive
- MIC (Aspergillus nidulans): > 125 µg/mL
- MIC (Candida albicans [3]): > 125 µg/mL
- Activity [4]: Non-toxic
- MIC (Staphylococcus aureus [5]): 32 µg/mL (≈ 66.2 µM)
- MIC (Listeria monocytogenes [6]): ≤ 0.25 µg/mL
- MIC (Acinetobacter baumannii): 4 µg/mL (≈ 8.27 µM)
- MIC (Staphylococcus aureus [7]): 32 µg/mL (≈ 66.2 µM)
- MIC (Staphylococcus aureus [8]): > 128 µg/mL
- Activity [9]: Non-toxic
- Activity [10]: Active
- MIC (Candida albicans [11]): > 125 µg/mL
- MIC (Escherichia coli): 2 µg/mL (≈ 4.14 µM)
- MIC (Salmonella enterica): 2 µg/mL (≈ 4.14 µM)
- MIC (Staphylococcus aureus [12]): ≤ 0.25 µg/mL
- MIC (Candida albicans [13]): > 125 µg/mL
- Activity (Candida albicans [14]): 5%
- MIC (Candida albicans [15]): > 125 µg/mL
- MIC [16]: ≤ 0.25 µg/mL
- MIC (Staphylococcus aureus [17]): > 128 µg/mL
- Activity (A549): Non-toxic
- Activity [18]: inactive
- Activity [19]: Active
- Activity [20]: Active
- Activity [21]: inactive
- MIC [22]: 0.5 µg/mL (≈ 1.03 µM)
- MIC (Candida albicans [23]): > 125 µg/mL
- MIC (Candida albicans [24]): > 125 µg/mL
- MIC (Pseudomonas aeruginosa): 16 µg/mL (≈ 33.1 µM)
- MIC (Enterobacter cloacae): 0.5 µg/mL (≈ 1.03 µM)
- Ratio (Listeria monocytogenes [25]): 4
- Activity (Serratia marcescens): Active
- MIC (Staphylococcus aureus [26]): 128 µg/mL (≈ 265 µM)
